HCV NS3 hel inh: HCV NS3 helicase inhibition; hit rate 0.56% among 290,000; NS3 helicase DNA unwinding, Cy5 molecular beacon fluorescence; inhibition, % at 10.9 µM;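 active = inhibition above the mean of all tested compounds plus 3 SD, set per campaign, cut at about 35% in these data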;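 note: 0% = DMSO wells and 100% = thioflavine S control wells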
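System: HCV NS3 helicase fragment; control set: DMSO and thioflavine S; technique: Cy5 fluorescence at 0 and 60 min, beacon hairpin quenching; reagent: beacon DNA duplex substrate plus ATP; replicates: singlicate; schedule: 1 h reaction at 25 °C, ATP-initiated; medium: MOPS buffer pH 6.5 with MgCl2, DTT, Tween20, BSA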
HSF1 activator: increases HSF-1 driven luciferase reporter signal. NIH3T3-HGL HSF-1 luciferase reporter, MG132, 8 h; 100% = twice DMSO control signal. activation, % at 9 µM. hit rate 1.7% among 300,000. AID 504408;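 active = mean replicate activation of at least 50% with a set share of replicates each reaching 50%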;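 note: 0% = median of the neutral control wells and 100% = twice that signal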
DNA FID counter-1: counter-screen for HCV NS3 helicase inhibitors: DNA intercalator displacement; hit rate 0.17% among 290,000; inhibition, % at 7.9 µM; DNA fluorescent intercalator displacement, fluorescence;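 note: 0% = vehicle and 100% = reference compound; higher means more ethidium bromide displaced from hairpin DNA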
HSP90 refold inh: inhibitors of HSP90 luciferase refolding in rabbit reticulocyte lysate. hit rate 0.91% among 290,000. AID 1789. luciferase refolding luminescence, 3 h. inhibition, % at 5.6 µM;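 active = inhibition above the screen-wide mean plus 3 SD, computed separately per campaign, cut at about 16% in these data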;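 note: 0% = DMSO wells and 100% = 60 µM geldanamycin wells; inhibitors lower the luminescence because luciferase stays unfolded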
HSF1 inh: HSF1 inhibition. AID 2098. activity change, negative = inhibition, % at 7.5 µM (by protocol). NIH3T3-HGL HSE-luciferase, MG132-induced, luminescence 8 h; hits give low values. hit rate 0.77% among 300,000;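 active = more than half of replicate wells show activity change below -50%, luminescence cut by over half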;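 note: luciferase reports HSF-1 transcriptional activity via heat shock element; 0% = median of DMSO wells and -100% = zero luminescence signal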
HCV core dimer: blocks dimerization of HCV core protein; TR-FRET GST/Flag-core106 dimerization, 1536-well; inhibition, % at 5 µM; hit rate 0.33% among 300,000; AID 1899;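 active = inhibition above the mean of all tested compounds plus 3 SD, set per screening campaign, cut at about 45% in these data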
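test system = GST/Flag-tagged HCV core106 proteins | probe or stimulus = Eu donor and XL665 acceptor anti-tag antibodies | times = compound-protein-antibody incubation 4 h at 22.5 °C | signal = TR-FRET, excitation 340 nm, emission 617 and 671 nm | measure = percent inhibition of core106 dimerization signal | controls = wells lacking GST-core106 and wells with excess unlabelled core106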
NS3 helicase cf: HCV NS3 helicase inhibition, confirmation assay | hit rate 31% among 1,600 | NS3 helicase DNA unwinding, Cy5 molecular beacon fluorescence | inhibition, % at 10.9 µM | shares compounds with HCV NS3 hel inh | AID 1943;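 active = inhibition above the mean of all tested compounds plus 3 SD, cutoff set per campaign, cut at about 36% in these data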
DNA FID counter-2: displaces DNA intercalator in HCV helicase counter-screen. shares compounds with HCV NS3 hel inh. DNA fluorescent intercalator displacement, fluorescence. inhibition, % at 7.9 µM. hit rate 4% among 1,600. AID 1945;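 note: 0% = vehicle and 100% = reference compound; higher means more displacement of ethidium bromide from the DNA hairpin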
* hit, by the source's call; x = no result given. Hits are enriched below; roughly 3.9% of the tested compounds scored in any of these assays. Cut-off read from the data, not from the text of the source, unless noted: active = inhibition above about 37%; inactive = the rest.

SMILES | HCV NS3 hel inh | HSF1 activator | DNA FID counter-1 | HSP90 refold inh | HSF1 inh | HCV core dimer | NS3 helicase cf | DNA FID counter-2
O=C(COC(=O)c1cc(-c2ccco2)nc2ccccc12)NCc1ccc2c(c1)OCO2 | 41* | -9 | -23 | 1 | -7 | 36 | 86* | 54*
CCC(C)(C(=O)NC1CCCCC1)N(Cc1ccco1)C(=O)c1ccc2c(c1)OCO2 (stereo unspecified) | 36* | 31 | -37 | 3 | 19 | 2 | -3 | -36
Fc1nc(F)c(F)c(NCCCNc2c(F)c(F)nc(F)c2F)c1F | 52* | -5 | 6 | -6 | 2 | 1 | -8 | 16
COc1ccc(NC(=O)c2c(NC(=O)CCC(=O)O)sc(-c3ccccc3)c2C)cc1 | 37* | 23 | -33 | -4 | 9 | -2 | 53* | -9
O=C(c1ccc(Cn2cc(Cl)cn2)o1)N1CCN(Cc2ccc3c(c2)OCO3)CC1 | -16 | 5 | -22 | 2 | 1 | -11 | x | x
Cc1ccc(-c2nc3c(Cl)cc(Cl)cc3c(=O)n2O)cc1 | 36* | 8 | -10 | -1 | 2 | 2 | 62* | -3
CN(C)S(=O)(=O)c1ccc(N2CCCC2)c(C(=O)NNC(=O)c2ccc(Br)cc2)c1 | x | 21 | x | x | 4 | -3 | x | x
OCCNc1c2ccccc2nc2c(F)c(F)c(F)c(F)c12 | 9 | -10 | -4 | -3 | -2 | -6 | x | x
Cc1nn(CC(=O)Nc2ccc(Cl)cn2)c(C)c1Br | -2 | -51 | -4 | -2 | -31 | 6 | x | x
COC(=O)Cn1cnc2c(oc3ccccc32)c1=O | -1 | 13 | -1 | -2 | 6 | 2 | x | x
O=C(CCC(=O)NNC(=O)Cc1ccccc1)NCc1ccccc1 | -2 | -2 | 4 | 1 | -3 | 2 | x | x
Cc1cc(C(=O)CSc2nn3c(=O)c(C(C)(C)C)nnc3s2)c(C)n1-c1ccc(F)cc1 | 40* | 17 | -12 | 0 | -5 | 49* | 3 | -27
COC/C=C/C1=CC2=CC(=O)C(C)(OC(=O)c3cnc4ccccc4n3)C(=O)C2=CN1c1ccc(CO)cc1 (stereo unspecified) | 50* | -9 | -13 | 0 | 1 | 56* | 42* | 22
O=C(Cn1c(=O)c2sccc2n(Cc2cccc([N+](=O)[O-])c2)c1=O)NCCc1ccccc1 | 44* | 4 | 1 | 2 | 5 | 2 | -5 | 6
CCC(CC)NC(=O)Nc1ccc(C)cc1 | 10 | -3 | -4 | -2 | -4 | -2 | x | x
Cc1cc(/C=C2\SC(=S)NC2=O)c(C)n1-c1ccccc1 | 39* | 34 | -10 | 1 | 12 | 8 | 13 | -5
COC(=O)c1ccc(C23CC4(C2)[C@H](CN(CC2CCCCC2)[C@@H]4c2ccccc2)C3c2ccc(Cl)nc2)cc1 (stereo partly specified) | x | 9 | x | x | 3 | -10 | x | x
COc1ccc2[nH]cc(C(=O)CN3CCN(C/C=C/c4ccccc4)CC3)c2c1 | -47 | x | 31 | 4 | x | x | x | x
Cc1nnc(SCC(=O)NNC(=O)CC#N)[nH]c1=O | -17 | 17 | 6 | 5 | -10 | -3 | x | x
O=C1NN(c2ccccc2)C(=O)/C1=C\c1ccccc1 | 49* | 14 | -15 | 3 | 1 | x | -28 | 13
S=c1[nH]nc(-c2ccco2)n1/N=C/c1cccc(Cl)c1Cl | 44* | 21 | -6 | -1 | 0 | 4 | 9 | -3
Cc1cccc(N=C2NC(=O)/C(=C/C=C/c3ccco3)S2)c1 | 44* | -3 | -17 | 2 | 9 | 19 | 3 | -7
CSc1cccc(NS(=O)(=O)c2ccc3c(c2)oc(=O)n3C)c1 | -6 | 13 | -4 | -3 | -8 | 2 | x | x

Assay outcomes from PubChem.
